Series [1] can be described thus: Inhibition of beta-hematin formation after 24 hrs. Type of series: functional. The procedure, abridged: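 40 µM heme in 0.67 M sodium acetate pH 4.8 with 0.0005 g/L Tween20, compound at 0–1000 µM. Incubated 24 h at 37 °C in the dark, then read at 415/630 nm. IC50 taken as (Dmax − Dinitial)/2. Duplicate assays, run twice.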
Series [2] can be described thus: Therapeutic index, ratio of IC50 for mice (Mus musculus) spleen lymphocytes to IC50 for chloroquine-resistant Plasmodium falciparum Dd2. The series is classed as tissue-based. The note with it: read-out: Ratio IC50.
Series [3] deals with Plasmodium berghei. Put plainly: Antiplasmodial activity against Plasmodium berghei infected in NMRI mice (Mus musculus) assessed as survival rate at 44 mg/kg, perorally administered as 4 consecutive doses measured post last dose. The series is classed as functional. The note with it: route oral. Put shortly: (§1)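 P. berghei blood diluted in saline to 10^8 parasitized erythrocytes/mL; 0.2 mL given i.v. to groups of 3 female NMRI mice (controls 5). Compounds dosed at 10 ml/kg either once on day 1 (oral gavage or subcutaneous) or orally at 4, 24, 48, 72 h post-infection. Parasitemia read by FACS on 100,000 RBCs from tail blood on day 3 (single dose) or day 4 (quadruple dose). Activity = % reduction versus control mean. Survival monitored to 30 days.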

Series [4] relates to Plasmodium berghei. Put plainly: Antiplasmodial activity against Plasmodium berghei infected in NMRI mice (Mus musculus) assessed as parasitaemia level at 44 mg/kg, perorally administered as 4 consecutive doses measured after 4 days post last dose relative to control. The series is classed as functional. The settings on record: route oral.
The next series addresses Heme. Put plainly: Binding affinity to heme after 4 hrs by equilibrium binding assay. Put shortly: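 Heme stock in NaOH, diluted to 5 µM in 100 mM phosphate buffer pH 5.7 and equilibrated 4 h. Optical titration by successive addition of compound, with pH held within ±0.05. Apparent dissociation constants from nonlinear least-squares fitting, assuming 2:1 heme:drug stoichiometry.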

The test system of series [5] is Plasmodium falciparum. Put plainly: Ratio of compound IC50 to chloroquine IC50 for chloroquine-resistant Plasmodium falciparum 7G8. The series is classed as functional.
Series [6] concerns Plasmodium falciparum. Put plainly: Ratio of compound IC50 to chloroquine IC50 for chloroquine-sensitive Plasmodium falciparum D6. Type of series: functional.
In series [7] the test system is Plasmodium falciparum. Put plainly: Ratio of compound IC50 to chloroquine IC50 for chloroquine-resistant Plasmodium falciparum Dd2. Type of series: functional.
Series [8] relates to Plasmodium berghei. The experiment in a line: Antiplasmodial activity against Plasmodium berghei infected in NMRI mice (Mus musculus) assessed as survival rate at 30 mg/kg, subcutaneously administered as single dose. Type of series: functional. The note with it: route subcutaneous. Put shortly: as §1
The test system of series [9] is Plasmodium falciparum. Put plainly: Inhibition of hemozoin formation in early trophozoites of chloroquine-sensitive Plasmodium falciparum D6 infected in RBC assessed as enlarged digestive vacuole at 100 nM after 24 hrs by microscopic analysis. The series is classed as functional, organism-based. The procedure, abridged: (§2)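 Ring-stage D6 parasites synchronized with 5% sorbitol, suspended at 1% hematocrit and drug added from 1 mM stock. Incubated 24 h at 37 °C under 5% O2/5% CO2/90% N2 alongside a no-drug control. Giemsa-stained smears were used for parasitemia and for microscopic examination of hemozoin and parasite morphology.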

Series [10] concerns Plasmodium berghei. Put plainly: Antiplasmodial activity against Plasmodium berghei infected in NMRI mice (Mus musculus) assessed as parasitaemia level at 46 mg/kg, perorally administered as 4 consecutive doses measured after 4 days post last dose relative to control. The note with it: route oral. Type of series: functional.
Series [11] relates to Plasmodium berghei. The experiment in a line: Antiplasmodial activity against Plasmodium berghei infected in NMRI mice (Mus musculus) assessed as parasitaemia level at 30 mg/kg, subcutaneously after 3 days relative to control. Type of series: functional. The settings on record: route subcutaneous. Put shortly:
as §1

Series [12] has as its system Plasmodium berghei. Put plainly: Antiplasmodial activity against Plasmodium berghei infected in NMRI mice (Mus musculus) assessed as survival rate at 30 mg/kg, perorally administered as 4 consecutive doses measured post last dose. The series is classed as functional. The settings on record: route oral. The procedure, abridged:
as §1

The subject of series [13] is Plasmodium falciparum. The experiment in a line: Antiplasmodial activity against synchronized chloroquine-sensitive Plasmodium falciparum D6 infected in NMRI mice (Mus musculus) RBC assessed as inhibition of hemozoin formation at 10 nM after 24 hrs by colorimetric analysis. The series is classed as functional, organism-based. Put shortly:
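D6 cultures synchronized with sorbitol, held at 1% hematocrit, drug-treated 24 h at 37 °C. Parasites freeze-thawed, then lysed 30 min at 37 °C in saponin/Triton X-100 buffer. Hemozoin pelleted at 215,000 g, washed with acetone and PBS, dissolved 2 h in 0.2 N NaOH. Heme read at A400 (ε 91,000 cm-1M-1) and expressed per parasitized erythrocyte. A 0 h culture gave the baseline.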

The subject of series [14] is Plasmodium falciparum. The experiment in a line: Antiplasmodial activity against chloroquine-resistant Plasmodium falciparum Dd2 early trophozoites infected in NMRI mice (Mus musculus) RBC assessed as inhibition of hemozoin formation at 50 nM after 24 hrs by microscopic analysis. The series is classed as functional, organism-based. Put shortly:
(§3)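 D6 and Dd2 cultures synchronized to ring stage with 5% sorbitol, suspended at 1% hematocrit and exposed to drug (from 1 mM stock) for 24 h at 37 °C under 5% O2/5% CO2/90% N2. Giemsa-stained smears examined by microscopy for hemozoin, parasitemia and parasite morphology.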

The test system of series [15] is Plasmodium falciparum. The experiment in a line: Antiplasmodial activity against synchronized chloroquine-resistant Plasmodium falciparum Dd2 infected in NMRI mice (Mus musculus) RBC assessed as inhibition of hemozoin formation at 100 nM after 24 hrs by colorimetric analysis. Type of series: functional, organism-based. Put shortly: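 Sorbitol-synchronized D6 and Dd2 cultures at 1% hematocrit were drug-treated for 24 h at 37 °C. Parasites were freed by freeze-thaw and saponin/Triton lysis buffer (37 °C, 30 min). Hemozoin was pelleted at 215,000 g, washed with acetone and PBS, then dissolved in 0.2 N NaOH. Heme was quantified by A400 (ε 91,000 cm-1M-1) per parasitized erythrocyte. Baseline was taken from 0 h culture.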

Series [16] deals with Plasmodium berghei. Put plainly: Antiplasmodial activity against Plasmodium berghei infected in NMRI mice (Mus musculus) assessed as parasitaemia level at 30 mg/kg, perorally administered as single dose measured after 3 days relative to control. Type of series: functional. The settings on record: route oral. Put shortly: as §1
The test system of series [17] is Plasmodium berghei. Put plainly: Antiplasmodial activity against Plasmodium berghei infected in NMRI mice (Mus musculus) assessed as survival rate at 30 mg/kg, perorally administered as single dose. Type of series: functional. The settings on record: route oral. Put shortly: as §1
Series [18] has as its system Plasmodium berghei. The experiment in a line: Antiplasmodial activity against Plasmodium berghei infected in NMRI mice (Mus musculus) assessed as parasitaemia level at 30 mg/kg, perorally administered as 4 consecutive doses measured after 3 days post last dose relative to control. The note with it: route oral. Type of series: functional. The procedure, abridged: as §1

Series [19] relates to Plasmodium falciparum. Put plainly: Antiplasmodial activity against chloroquine-sensitive Plasmodium falciparum D6 early trophozoites infected in NMRI mice (Mus musculus) RBC assessed as inhibition of hemozoin formation at 50 nM after 24 hrs by microscopic analysis. The series is classed as functional, organism-based. Put shortly:
as §2

The subject of series [20] is Plasmodium berghei. Put plainly: Antiplasmodial activity against Plasmodium berghei infected in NMRI mice (Mus musculus) assessed as survival rate at 46 mg/kg, perorally administered as 4 consecutive doses measured post last dose. The series is classed as functional. The note with it: route oral. Put shortly:
as §1

In series [21] the test system is Plasmodium falciparum. The experiment in a line: Antiplasmodial activity against chloroquine-sensitive Plasmodium falciparum D6 early trophozoites infected in NMRI mice (Mus musculus) RBC assessed as inhibition of hemozoin formation at 10 nM after 24 hrs by microscopic analysis. The series is classed as functional, organism-based. The procedure, abridged:
as §2

Series [22] has as its system Plasmodium falciparum. The experiment in a line: Antiplasmodial activity against chloroquine-resistant Plasmodium falciparum Dd2 early trophozoites infected in NMRI mice (Mus musculus) RBC assessed as inhibition of hemozoin formation at 10 nM after 24 hrs by microscopic analysis. Type of series: functional, organism-based. Put shortly: as §3
In another series the test system is Mus musculus. The experiment in a line: Toxicity in NMRI mouse at 30 mg/kg, po administered as single dose. Type of series: organism-based. Also on record: dose 30 mg/kg, route oral. The settings on record: in vivo.

The values below come from ChEMBL document CHEMBL1250478 (J Med Chem, 2010).

Activity calls are given as the source filed them. The rule behind the calls is not given here.

As to `Clc1ccc2c(NCCN3CCC(NC(c4ccccn4)c4ccccn4)CC3)ccnc2c1`, half-maximal inhibition in series [1] (IC50) was put at 2000 nM. Moreover, the selectivity ratio in series [2] amounted to 7310. Further, the Survival with Plasmodium berghei [3] is more than 30 days. Besides, the Activity in the series with Plasmodium berghei [4] is more than 99.9%. The compound further registered a Kd at Heme of 1000 nM. Moreover, the entries for the “Ratio IC50” value with Plasmodium falciparum [5], in the series with Plasmodium falciparum [6] and in the series with Plasmodium falciparum [7] were 7.4, 1.1 and 3.9, respectively.

Consider `Clc1ccc2c(NCCCN3CCC(NC(c4ccccn4)c4ccccn4)CC3)ccnc2c1` [DM-1157], for which the Survival is 9 days in the series on Plasmodium berghei [8], 27 days with Plasmodium berghei [12], 7 days in the series with Plasmodium berghei [17] and 30 days in the series on Plasmodium berghei [20]. The inhibition result in the series with Plasmodium falciparum [9], in the series on Plasmodium falciparum [13], with Plasmodium falciparum [14], in the series with Plasmodium falciparum [15], with Plasmodium falciparum [19] and with Plasmodium falciparum [21] was “Active” in each case. For the same compound, the inhibition entry with Plasmodium falciparum [22] is “Active”. Further, the Activity was more than 99.9% in the series with Plasmodium berghei [10]; 99.3% with Plasmodium berghei [11]; 94% with Plasmodium berghei [16]; more than 99.9% with Plasmodium berghei [18]; “Non-toxic” with Mus musculus.

Usually IC50 stands for the concentration needed to halve the response being measured. The low end stands for inhibition by little substance, the high end for a need for much substance. One may read the Kd as the concentration at which binding is half-saturated. Read a high Kd as a looser complex.
